DENV2 CPE: inhibitors of DENV2 cytopathic effect; hit rate 1.7% among 350,000; DENV2-infected cells, cytopathic effect rescue, plate reader; AID 651640; CPE inhibition, % at 9.99 µM; in the data active = CPE inhibition above about 20%, passing the limit was not always enough; inconclusive = no clear call, values can overlap the other calls; tested in BHK-21 cells;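 note: 0% = median of neutral control wells and 100% = median of positive control wells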
E-selectin induc: E-selectin induction on HUVECs. activation, % at 7.58 µM. AID 686992. HUVEC E-selectin immunofluorescence imaging; normalized: neutral wells 0, TNF-alpha wells 100. hit rate 0.37% among 260,000;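 active = mean E-selectin-positive cell signal at least 10% of the positive control, reached in at least 60% of replicates, without over 20% cell loss; inconclusive = no rule given, readout overlaps actives, possibly toxicity-flagged; inactive = the rest, including those meeting only one limit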
Target sequence (P16581 whole entry, looked up): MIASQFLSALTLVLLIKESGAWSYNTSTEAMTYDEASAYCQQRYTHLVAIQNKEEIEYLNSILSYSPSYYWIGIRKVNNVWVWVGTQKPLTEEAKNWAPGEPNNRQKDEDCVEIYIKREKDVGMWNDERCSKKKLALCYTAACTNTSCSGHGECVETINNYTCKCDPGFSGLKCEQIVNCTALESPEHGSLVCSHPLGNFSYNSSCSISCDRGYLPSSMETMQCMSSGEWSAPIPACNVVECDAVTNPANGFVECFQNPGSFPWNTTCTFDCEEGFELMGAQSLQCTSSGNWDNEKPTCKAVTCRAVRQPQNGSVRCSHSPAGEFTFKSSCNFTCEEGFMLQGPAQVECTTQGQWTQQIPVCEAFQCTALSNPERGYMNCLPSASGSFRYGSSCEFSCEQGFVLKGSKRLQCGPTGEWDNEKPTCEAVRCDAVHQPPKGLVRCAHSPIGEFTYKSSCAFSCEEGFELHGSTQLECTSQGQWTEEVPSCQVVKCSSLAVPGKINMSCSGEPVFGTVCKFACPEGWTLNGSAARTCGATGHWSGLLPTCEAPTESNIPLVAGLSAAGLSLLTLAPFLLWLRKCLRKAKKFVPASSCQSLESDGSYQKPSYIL
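material = human umbilical vein endothelial cells (HUVEC), E-selectin induction | quantity = 3,000 cells/well | medium = EGM-2 growth medium on 0.1% gelatin-coated wells | technique = immunofluorescence imaging | read-out basis = % PE-positive cells | control set = TNF-alpha positive control, DMSO neutral control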
SIRT5 inh: inhibitors of human sirtuin-5 desuccinylase; Purified SirT5, succinyl-peptide AMC, trypsin-coupled fluorescence; Q9NXA8; AID 652115; hit rate 1.1% among 330,000; inhibition, % at 15 µM; in the data active = inhibition above about 15%; inconclusive = no clear call, values can overlap the other calls
Active calls of the source: *; u = inconclusive; x = no result given; ! = not active in a repeat. Compounds with a hit are over-represented: about 2.8% of the library has one in this group of screens.

SMILES | DENV2 CPE | E-selectin induc | SIRT5 inh
CCOC(=O)c1cccc(NC(=O)Nc2ccc3c(c2)C(=O)OC3)c1 | -2 | 61* | x
O=C(Nc1ccccc1)N1C[C@@H]2[C@H](c3ccccc31)[C@H](CO)N2Cc1ccccc1Cl | -1 | -1 | 1
O=C(C1CC1)N1C[C@@H]2[C@H](c3ccccc31)[C@@H](CO)N2C(=O)c1cccc(F)c1 | u | 0 | -3
CO[C@H]1CN(C)C(=O)c2cc(NC(=O)C3CC3)ccc2OC[C@H](C)N(C(=O)c2cccnc2)C[C@@H]1C | u | 0 | 3
CC(C)(C)Cc1c(-c2cccc(Cl)c2)nc2ccc(Br)cn12 | 9 | 0 | 2
Cc1noc(C)c1NC(=O)Nc1ccc2c(c1)C(=O)N([C@@H](C)CO)C[C@H](C)[C@H](CN(C)Cc1ccncc1)OCCCC[C@H](C)O2 | u | 0 | -4
CO[C@H]1CN(C)C(=O)c2ccc(NC(=O)c3ccccc3)cc2OC[C@@H](C)N(C(=O)C2CC2)C[C@@H]1C | x | 1 | x
O=C1C=C(c2cc(Cl)cc(Cl)c2)C[C@@H](c2ccc3c(c2)OCO3)C1 | 28* | 0 | x
COc1ccc2c3c([nH]c2c1)[C@@H](CO)N(CC1CC1)CC31CCN(C(=O)NC2CCCC2)CC1 | -9 | 0 | x
OC[C@@H]1[C@H]2c3ccccc3NC[C@H]2N1CC1CCCCC1 | 5 | 0 | -1
N#C[C@H]1[C@H](c2ccc(-c3ccccc3)cc2)[C@H](CO)N1C(=O)Cc1ccccc1 | u | 0 | 15*
CC1CCN(c2nc3c(=O)[nH]c(N)nc3n2[C@@H]2O[C@H](CO)[C@@H](O)[C@H]2O)CC1 | 3 | 69* | -1
O=C(CCCN1C(=O)/C(=C/c2ccccc2)SC1=S)Nc1ccc(C(=O)O)c(O)c1 | -3 | x | 46*
O=C(C1CCCC1)N1CC[C@@H]2[C@H]1c1cc(C3=CCCCC3)ccc1N[C@@H]2CO | -6 | 0 | 5
CC(=O)NC1C(=O)N(CCN2CCOCC2)c2ccc(F)cc21 (centres undefined) | 7 | 53* | -19
COc1ccc(NC(=O)Nc2ccc3c(c2)C(=O)N([C@@H](C)CO)C[C@H](C)[C@H](CN(C)C(=O)Nc2ccc4c(c2)OCO4)OCCCC[C@H](C)O3)cc1 | -1 | 0 | 0
CCCC#Cc1ccc([C@@H]2[C@@H](CO)N3CCCCN(Cc4cccnc4)C[C@H]23)cc1 | 6 | 0 | -1
COc1ccc(O)c(C(=O)c2cnc3c(c2)c(C)nn3CCO)c1 | u | x | 19*
CCCC#Cc1cnc2c(c1)C(=O)N([C@@H](C)CO)C[C@H](C)[C@@H](CN(C)S(=O)(=O)c1cn(C)cn1)O2 | 9 | 0 | -3
COc1cc(NC(=O)c2cc(S(=O)(=O)N3CCCCC3)ccc2N2CCOCC2)cc(OC)c1OC | 63* | -1 | -1
C[C@@H]1CN([C@@H](C)CO)C(=O)c2cc(NS(=O)(=O)c3ccccc3)ccc2O[C@@H]1CN(C)C(=O)NC1CCCCC1 | 7 | 14 | 4
CC(C)NC(=O)Nc1cccc2c1O[C@@H](CN(C)Cc1ccc(C(=O)O)cc1)[C@H](C)CN([C@H](C)CO)C2=O | u | -3 | -3
CCCNC(=O)N1[C@@H](CO)[C@H](c2ccccc2)[C@@H]1CNC(=O)c1ccc(F)cc1 | x | 0 | x
O=C1C=C(c2cccc(Cl)c2)C[C@@H](c2ccc(Cl)cc2)C1 | 0 | 1 | -6
COCC(=O)Nc1ccc2c(c1)OC[C@H](C)N(Cc1ccccc1OC)C[C@H](C)[C@@H](OC)CN(C)C2=O | 22* | 0 | -1
SMILES | DENV2 CPE | E-selectin induc | SIRT5 inh
N#C[C@@H]1[C@H](c2ccc(C3=CCCCC3)cc2)[C@H](CO)N1C(=O)C1CCOCC1 | 30* | 0 | -1
Cc1noc(C)c1S(=O)(=O)N(C)C[C@@H]1OCCCC[C@@H](C)Oc2ccc(NC(=O)c3ccccc3)cc2C(=O)N([C@@H](C)CO)C[C@H]1C | 11 | 0 | -1
CC1CCCC(NC(=O)COC(=O)Cc2cn3ccsc3n2)C1C (centres undefined) | x | x | 15*
COc1cc(OC)c(-c2sc(Nc3ccccc3)n[n+]2-c2ccc(F)cc2)cc1OC | -1 | x | x
CC(C)(C)[C@@H]1C=C(C(=O)N2CCN(Cc3ccc4c(c3)OCO4)CC2)O[C@H](OCc2ccc(CO)cc2)C1 | 34*! | 0 | 0
O=S(=O)(N[C@H]1CC[C@@H](CCn2cc(Cc3ccccc3)nn2)O[C@@H]1CO)c1ccccc1F | 0 | 0 | 2
COc1ccc(-c2ccc3c(c2)[C@@H]2[C@@H](CCN2C(=O)Cc2ccccn2)[C@@H](CO)N3C)cc1 | x | 0 | x
